The values below come from ChEMBL document CHEMBL2163269, “Double-headed sulfur-linked amino acids as first inhibitors for betaine-homocysteine S-methyltransferase 2” (J Med Chem, 2012).

Molecules are shown by their SMILES. Active and inactive are the calls of the source. The calls are words filed in the database; no cut-off is given here. Bounds are passed on as bounds.

The target of test [1] is T1, Betaine--homocysteine S-methyltransferase 1 (Homo sapiens) (UniProt Q93088).
T1 sequence (whole entry): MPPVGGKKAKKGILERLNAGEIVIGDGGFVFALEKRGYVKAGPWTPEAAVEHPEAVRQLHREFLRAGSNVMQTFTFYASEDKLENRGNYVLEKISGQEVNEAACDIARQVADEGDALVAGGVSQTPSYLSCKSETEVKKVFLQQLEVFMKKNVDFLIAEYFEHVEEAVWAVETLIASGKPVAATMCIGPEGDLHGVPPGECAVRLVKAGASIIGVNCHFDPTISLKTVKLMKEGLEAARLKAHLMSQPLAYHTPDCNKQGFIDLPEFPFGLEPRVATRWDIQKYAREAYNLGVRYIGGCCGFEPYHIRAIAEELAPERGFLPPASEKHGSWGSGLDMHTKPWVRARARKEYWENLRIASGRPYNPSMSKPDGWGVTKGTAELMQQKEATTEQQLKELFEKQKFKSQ
Description: Inhibition of recombinant human BHMT expressed in Escherichia coli […] at 20 uM. In outline: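 Human BHMT at 0.2 or 0.4 μM in 0.5 mL. 30 min at 37 °C, blanks without enzyme subtracted. Percent inhibition at 20 μM inhibitor in tetraplicates, means ± SEM.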

The target in test [2] is T2, S-methylmethionine--homocysteine S-methyltransferase BHMT2 (Homo sapiens) (UniProt Q9H2M3).
T2 sequence (whole entry): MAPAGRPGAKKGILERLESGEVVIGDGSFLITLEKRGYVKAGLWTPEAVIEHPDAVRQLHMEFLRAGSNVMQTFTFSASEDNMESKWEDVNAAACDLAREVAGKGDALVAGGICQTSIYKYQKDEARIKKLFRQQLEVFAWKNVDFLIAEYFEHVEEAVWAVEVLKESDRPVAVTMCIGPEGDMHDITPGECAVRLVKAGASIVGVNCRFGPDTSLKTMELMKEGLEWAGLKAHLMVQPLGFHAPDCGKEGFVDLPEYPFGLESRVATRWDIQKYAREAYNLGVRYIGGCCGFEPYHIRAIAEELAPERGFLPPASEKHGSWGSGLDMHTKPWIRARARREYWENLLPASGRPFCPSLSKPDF
The test can be described thus: Inhibition of recombinant human BHMT2 expressed in Escherichia coli […] at 20 uM. The essentials:
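BHMT-2 copurified with BHMT, 0.2–1 μM total protein. Reaction: 0.25 mM SMM (0.3 μCi), 2.5 mM D,L-Hcy, 0.2 mM ZnCl2, 0.1% β-mercaptoethanol, 50 mM Tris/HCl pH 7.5, 60 min at 37 °C. Methanol stop, product isolated on Dowex 1×4. Percent inhibition at 20 μM, tetraplicates, means ± SEM.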

Test [3] has as its target T3, S-methylmethionine--homocysteine S-methyltransferase BHMT2 (Homo sapiens, UniProt Q9H2M3).
T3 sequence (Q9H2M3 whole entry): T2 sequence (whole entry)
The test can be described thus: Inhibition of recombinant human BHMT2 expressed in Escherichia coli […]. In outline: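 BHMT-2 stabilized by copurification with BHMT, 0.2–1 μM total protein. 0.2 mL: 0.25 mM radiolabeled SMM (0.3 μCi), 2.5 mM D,L-Hcy, 0.2 mM ZnCl2, 0.1% β-mercaptoethanol, 50 mM Tris/HCl pH 7.5. 60 min at 37 °C, Dowex separation. At least nine inhibitor concentrations in duplicate. IC50 by nonlinear regression, ±SEM of three independent runs.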

Test [4] concerns the target T3, S-methylmethionine--homocysteine S-methyltransferase BHMT2. The test can be described thus: Competitive inhibition of recombinant human BHMT2 expressed in Escherichia coli […] by Dixon plot method in presence of D,L-homocysteine. The settings on record: read-out: Ki(app). In outline: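 BHMT-2 copurified with BHMT on chitin affinity. 0.2 mL reaction: 0.25 mM SMM (0.3 μCi), 0.2 mM ZnCl2, 0.1% β-mercaptoethanol, 50 mM Tris/HCl pH 7.5. D,L-Hcy varied 75–250 μM, inhibitor 0–300 nM. 60 min at 37 °C, methanol stop, Dowex 1×4 column. Triplicates, four separate measurements. Kiapp read from line intersection.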

In test [5] the target is T4, Betaine--homocysteine S-methyltransferase 1 (Homo sapiens, UniProt Q93088).
T4 sequence (Q93088 whole entry): T1 sequence (whole entry)
The test can be described thus: Inhibition of recombinant human BHMT expressed in Escherichia coli […]. In outline:
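Human BHMT at 0.2 or 0.4 μM in 0.5 mL. Mix: 2 mM 14C-betaine (0.15 μCi), 1 mM fresh D,L-Hcy, 50 mM Tris/HCl pH 7.5, 0.07% β-mercaptoethanol. 30 min at 37 °C, ice-water stop, no-enzyme blank subtracted. At least nine inhibitor concentrations, duplicates. IC50 by nonlinear regression, ±SEM from three independent runs.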

As a reminder, the inhibition is how much of the control response was suppressed. `NC(CCSCCCCC(=O)O)C(=O)O` (stereo not given): the inhibition result in test [1] is “Active”. The inhibition result in test [2] was “inactive”.
On to `N[C@@H](CCSCCSCC[C@H](N)C(=O)O)C(=O)O`, for which the inhibition in test [2] worked out at 60%.
Turning to `N[C@@H](CCSCSCC[C@H](N)C(=O)O)C(=O)O`, the inhibition result in test [2] was “inactive”.
For orientation: IC50 means the midpoint of a concentration-inhibition curve. For the compound `CC(CCSCC[C@H](N)C(=O)O)CCC(N)C(=O)O` (mixture of isomers), the values for the inhibition in test [1] and in test [2] were 28% and > 90%, respectively. Further, the values for the IC50 in test [3] and in test [5] were 3.6 µM and 76.6 µM, respectively. Also, the Ki in test [4] is 0.077 µM.
On to `CC(C)(CCSCC[C@H](N)C(=O)O)CCC(N)C(=O)O` (mixture of isomers), for which the inhibition result in test [1] was “Active”.
